This is a sample that favours compounds with a hit; in the whole collection about 5.5% have one here.
Yeast lifespan up = yeast lifespan extension; 0.68% of 130,000 active; S. cerevisiae growth with nicotinamide, OD615; deaD strain in restrictive glucose medium; AID 775; inhibition of the nicotinamide effect, % at 10 µM;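 active = inhibition above a set limit, placed 3 SD over the median of all compounds, cut at about 26% in these data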;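 also: 0% = nicotinamide-treated wells and 100% = cells grown without nicotinamide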
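Test system: DeaD-strain S. cerevisiae / Buffer or medium: restrictive glucose medium / Also added: nicotinamide 1.5 mM / Doses: one concentration, 10 µM, DMSO 0.25% / Schedule: 48 h at 30 °C / Signal: OD615 measurement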
KCC2 mod = modulates chloride dependent transport by human KCC2; Q9H2X9; KCC2 cells, thallium flux FluoZin-2 fluorescence; B-score of Tl+ flux slope (higher = more flux/activation; lower = inhibition) at 10 µM; 2.2% of 190,000 active; AID 1456;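 active = thallium flux slope and its plate-corrected score both differing from the plate sample mean at a set confidence after two filtering rounds, in either direction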;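 also: slope of fluorescence scaled to starting intensity during 10 to 20 s after thallium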
RAM network inh = inhibitors of the yeast RAM network; 1.8% of 190,000 active; S. cerevisiae dse1pr::URA3 reporter, 5-FOA growth OD615, 2 d; analog-sensitive cbk1-as2 kinase mutant strain; inhibition, % at 50 µM;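 active = inhibition above a set limit, 3 SD over mean compound inhibition, cut at about 8.4% in these data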;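 also: 0% = DMSO-only wells with no growth and 100% = 10 µM 1-NA-PP1 full growth; inhibition rescues growth on 5-FOA so higher OD means more RAM inhibition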
Yeast growth inh = yeast BB579 growth reduction in restrictive medium; S. cerevisiae BB579 growth, OD615, 48 h; inhibition, % at 10 µM; 0.51% of 140,000 active; AID 804;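 active = inhibition above a set limit, 3 SD over the mean compound inhibition, cut at about 44% in these data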
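controls = amphotericin B 10 µg/mL, positive | assay system = DeaD yeast strain BB579 | schedule = 48 h compound exposure at 30 °C after 4 h preincubation | detection = OD615 turbidity measurement | medium = restrictive CSMM-D medium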
WT yeast gro inh = growth inhibition of WT yeast, mitochondrial fusion screen. mitochondrial fusion phenotypic screen, WT strain. inhibition, % at 10 µM. 2.1% of 190,000 active; in the data active = inhibition above about 58%; tested in S. cerevisiae
* marks the source's active call; other numbers are inactive results; · = not tested or not shown.

SMILES	Yeast lifespan up	KCC2 mod	RAM network inh	Yeast growth inh	WT yeast gro inh
Cc1ccc(Oc2ccc(Cl)cc2NC(=O)c2ccc(F)cc2F)cc1	6	0.51	8.9*	-30	13
O=C(CCN1CCCC1)c1cccs1	·	0.048	·	·	·
CCO[C@H]1OC(C(=O)N2CCN(C)CC2)=C[C@@H](C)[C@@H]1CCCO	·	0.76	0	·	-4
O=[N+]([O-])c1ccc(N/N=C2/CCCCC2c2ccccn2)cc1 (configuration not stated)	-10	-0.93	-1	98*	74*
C=C1CCC2C(C)(C)[C@H](O)CC[C@@]2(C)[C@@H]1COc1cc(=O)oc2ccccc12 (some centres not stated)	7	0.12	3	-62	46
COc1ccc(CCNC(=O)c2cc(-c3cc(Cl)cc(Cl)c3)oc2C)cc1	4	·	8	-76	20
COc1ccccc1NC(=S)N/N=C/c1ccc(O)cc1	0	-0.6	5	-26	28
CC12CC3(C)CC(C)(C1)CC(C(=O)NC(=S)NC(C)(C)C)(C2)C3	-7	-0.74	5	-12	70*
O=C(NCCOc1ccc(Cl)cc1)c1ccc2ccccc2n1	·	-0.0053	1	·	62*
Cc1nn(Cc2ccc(Cl)cc2)c(C)c1NC(=O)C1CC=CCC1C(=O)O (configuration not stated)	-15	-0.15	0	-20	-7
CC(C)(C)c1ccc(OCc2ccc(C(=O)N/N=C3\CC4CC=CC34)cc2)cc1 (configuration not stated)	-3	0.74	-1	-19	72*
CC(NS(=O)(=O)c1ccc(Br)cc1)C(N)=O (configuration not stated)	-14	0.83	1	-35	66*
Cc1cc(NC(=O)c2ccccc2-c2ccccc2)ccc1Br	-6	-1	6	-23	72*
Cc1ccc(NC(=O)CN2C(=O)NC(Cc3c[nH]c4ccccc34)C2=O)cc1S(=O)(=O)N1CCCCC1 (configuration not stated)	3	-0.033	3	-30	-7
CC(C)Cn1c(=O)c(C2=NS(=O)(=O)c3ccccc3N2)c(O)c2ccccc21	·	8.8*	·	·	·
CC(=O)NC(=S)Nc1ccc([N+](=O)[O-])cc1C	·	-0.67	0	·	-9
CC(C)(C)NC(=O)c1ccc(COc2ccccc2Br)o1	-15	·	0	-35	9
COc1ccccc1CNC(=S)NCCc1ccccc1	-1	-2.2	1	-27	69*
CCOC(=O)C1=C(C)Nc2sc(C(=O)c3ccc(F)cc3)c(N)c2C1c1ccc(C(=O)OC)cc1 (configuration not stated)	6	-2.5	8	-24	87*
CC1(C)C2CCC1(C)C(OC(=O)CNc1ccccc1)C2 (configuration not stated)	·	0.29	·	·	·
CN(CC(=O)NCc1ccccc1)S(=O)(=O)c1cnc[nH]1	-7	0.0058	1	-11	7
O=C(N/C(=C/c1cccnc1)C(=O)N1CCOCC1)c1ccccc1Br	-1	1.6	1	-7	-14
C/C(=N\NC(=O)Cn1cc([N+](=O)[O-])cn1)c1ccco1	·	0.03	·	·	·
COc1cccc(NC(=O)CSc2nnc(-c3cc(C)n(-c4ccccc4)c3C)o2)c1	-1	0.089	9.3*	-24	50
O=C1Nc2ccccc2/C1=C\c1cccn1-c1ccc(OC(F)(F)F)cc1	-5	·	7	-29	-14
SMILES	Yeast lifespan up	KCC2 mod	RAM network inh	Yeast growth inh	WT yeast gro inh
CCOC(=O)CSc1ccc(C(=O)Nc2ccc(OC)cc2)cn1	·	0.34	3	·	23
Cc1cc(C)n(CCc2nc(-c3ccc(-c4ccccc4)cc3)cs2)n1	1	-0.042	8.7*	-45	18
Cc1ccc(CNC(=O)C(=O)NCC2OCCN2C(=O)c2cccs2)cc1 (configuration not stated)	-3	-0.16	9.5*	-7	-9
O=C(OCc1cccc2ccccc12)C1CC(=O)N(c2ccccc2)C1 (configuration not stated)	-6	·	11*	-34	-25
CCCC1CCC(c2nc(-c3cccnc3)no2)CC1 (configuration not stated)	8	1.6	-1	-43	31
O=C(Nc1ccc2c(c1)OCO2)Nc1ccc2c(c1)OCO2	·	-0.041	1	·	-5
CN1/C(=C\C(=O)Nc2ccc(F)cc2)C(C)(C)c2ccccc21	-5	-0.18	1	-18	74*
CCOc1ccc(NC(=S)N=Nc2c(O)[nH]c3ccccc23)cc1	·	4.4*	8	·	26
O=[N+]([O-])c1ccc2nc(-c3ccc(Cl)cc3)[nH]c2c1	-6	-0.65	1	21	63*
COc1ccc2cc3c(N)nn(C(=O)C4CCC(C(C)(C)C)CC4)c3nc2c1 (configuration not stated)	6	0.13	2	-36	92*
CCCCCCCCCCS(=O)(=O)N/N=C/c1ccc(O)cc1	0	0.0016	3	-18	34
CCOCCCNC(=S)N1CCCN(c2nc3cc(C)ccc3cc2C#N)CC1	·	-1.4	5	·	28
COc1cc([N+](=O)[O-])ccc1NC(=O)NCc1ccco1	·	-0.45	2	·	-3
Clc1ccc(SCCOCCN2CCc3ccccc3C2)cc1	·	0.72	1	·	61*
COc1ccc(CC(=O)Nc2nc(-c3cc(OC)ccc3OC)cs2)cc1	·	0.42	7	·	23
O=C(CN1C(=O)COc2ccccc21)NCc1ccc(C(=O)O)cc1	-11	·	2	-5	6
CCOC(=O)CSC1=C(C#N)C(c2ccc(OC)cc2)C2=C(CC(C)(C)CC2=O)N1 (configuration not stated)	-17	-0.55	4	-26	24
CCOC(=O)c1c(-c2ccccc2)csc1NC(=O)COc1ccc2c(C)cc(=O)oc2c1	4	0.89	3	-37	-2
O=C(NN=c1c(=O)c2ccccc2c1=O)c1ccccc1	-17	8.6*	0	-35	9
CCN(CC)c1ncc(C#N)c(N)n1	·	1	·	·	·
Cc1cc(NC(=S)N(CCCN2CCOCC2)Cc2ccco2)ccc1Cl	-2	0.17	0	-7	11
C[C@H](c1ccccc1)n1nnc(COCc2ccccc2)c1C#CCOCc1ccccc1	·	-0.16	·	·	·
CN(C)c1ccc(/C=N\NC(=O)c2cccc3cc[nH]c23)cc1	·	-1	·	·	·
COc1ccc(-n2c(=O)[nH]cc(C(=O)Nc3ccc(NC(C)=O)cc3)c2=O)cc1	·	0.16	·	·	·
Cc1ccc2nc(SC(C(=O)Nc3ccc(F)cc3)c3ccccc3)[nH]c2c1 (configuration not stated)	-2	0.71	1	-14	60*
SMILES	Yeast lifespan up	KCC2 mod	RAM network inh	Yeast growth inh	WT yeast gro inh
S=C(NCCc1ccccc1)Nc1ccc(Nc2ccccc2)cc1	·	-0.55	2	·	82*
Cn1c(N=Nc2ccccc2)nc2ccccc21	-5	-1.8	-1	-19	86*
Cc1ccc(NC(=O)C2C(c3ccccc3)C=CC(c3ccccc3)C2C(=O)O)cc1 (configuration not stated)	30*	-0.2	1	-19	9
Cc1c(C(=O)N2CCN(c3ccc(C(F)(F)F)cn3)CC2)oc2ccccc12	-12	0.75	4	-26	71*
CN(Cc1ccccc1)C(=S)NC(=O)c1ccc(-c2ccccc2)cc1	-2	29*	4	-39	-5
CCCC(=O)NC(=S)Nc1nc(-c2ccc(OC)cc2)cs1	3	2.8	10*	-24	0
O=C(Nc1ccccc1Cl)c1ccccc1Oc1ccc(C(F)(F)F)cc1[N+](=O)[O-]	3	-0.87	6	-20	83*
CCc1ccc(NC(=S)NCc2cccnc2)cc1	·	-0.16	·	·	·
